# TMEM16A act = activates or potentiates the mouse TMEM16A chloride channel; Q8BHY3; HEK293 TMEM16A/YFP-H148Q/I152L, iodide quench fluorescence; stronger effect = lower value; B-score at 10 µM; actives 0.3% (n = 340,000); AID 623877;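 active = fluorescence-ratio B-score plate-corrected deviation score at least 3 library SD below zero, with starting fluorescence score within 5 deviations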;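 also: channel opened by trigger with iodide after compound preincubation; score built on the fluorescence ratio of max minus min over baseline; more negative score means more quench and so TMEM16A activation or potentiation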
# UBC13 inh = blocks human UBC13 polyubiquitin chain formation. P61088. TR-FRET. inhibition, % at 20 µM. actives 0.47% (n = 330,000). AID 485273; in the data active = inhibition above about 45%, passing the limit was not always enough
# Target sequence (P61088 whole entry, looked up): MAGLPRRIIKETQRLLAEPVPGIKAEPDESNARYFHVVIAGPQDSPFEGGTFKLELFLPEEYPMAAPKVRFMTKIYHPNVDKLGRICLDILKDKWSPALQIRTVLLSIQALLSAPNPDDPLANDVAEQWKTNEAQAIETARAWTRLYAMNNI
# ANO1 block = blocks the mouse calcium-activated chloride channel TMEM16A; Q8BHY3; HEK293 TMEM16A/YFP iodide influx fluorescence, ionomycin; normalized B-score (activity score, 25-100; higher = stronger inhibition) at 10 µM; actives 1.2% (n = 310,000); AID 588511;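 active = ratio plate-corrected score three or more library SD toward inhibition, starting fluorescence score within five deviations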;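 also: score derived from kinetic fluorescence span divided by baseline fluorescence per well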
# FID counter = displaces DNA intercalator in HCV helicase counter-screen | DNA fluorescent intercalator displacement, fluorescence | inhibition, % at 7.9 µM | actives 0.17% (n = 290,000) | AID 1845; in the data active = inhibition above about 37%;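 also: higher means more ethidium bromide displaced from hairpin DNA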
# Apaf-1 inh = inhibitors of human Apaf-1 apoptosome; O14727; reconstituted apoptosome caspase-3 activity, DEVD-Rh110 fluorescence; AID 489030; inhibition, % at 20 µM; actives 0.71% (n = 330,000); active = inhibition of at least 40% at 20 µM
#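 System: reconstituted apoptosome with Apaf-1, cytochrome c, caspase-9, procaspase-3, dATP; Signal: Rh110 fluorescence intensity; Schedule: 30 min compound preincubation, 50 min activation, room temperature; Reagent: cytochrome c trigger plus (Z-DEVD)2-Rh110 caspase-3 substrate.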
# Casp3 UBC13 ctr = caspase-3 inhibition (UBC13 counter-screen) | shares compounds with UBC13 inh | Recombinant caspase-3, Caspase-Glo 3/7 luminescence, 60 min | inhibition, % at 20 µM | actives 4% (n = 1,400) | AID 488856;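 active = mean inhibition across replicates above about 26%, limit read from the data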
# Target sequence (P42574 whole entry, looked up): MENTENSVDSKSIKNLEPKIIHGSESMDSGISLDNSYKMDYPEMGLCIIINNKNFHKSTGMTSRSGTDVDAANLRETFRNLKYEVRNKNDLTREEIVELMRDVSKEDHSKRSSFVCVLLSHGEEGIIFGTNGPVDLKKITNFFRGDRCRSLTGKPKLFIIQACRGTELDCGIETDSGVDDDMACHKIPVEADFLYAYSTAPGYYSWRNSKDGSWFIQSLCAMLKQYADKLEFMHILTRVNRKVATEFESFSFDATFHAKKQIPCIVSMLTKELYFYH
# UBC13 conf = human UBC13 polyubiquitin inhibition, confirmed; inhibition, % at 10 µM; actives 68% (n = 1,400); UBC13 polyubiquitination, TR-FRET, biochemical; shares compounds with UBC13 inh; in the data active = inhibition above about 45%
# Numbers stand for hits; n = inactive; x = not tested or not shown. In the library only some 2.4% were active in any assay of this set; here they are far more common.
SMILES,TMEM16A act,UBC13 inh,ANO1 block,FID counter,Apaf-1 inh,Casp3 UBC13 ctr,UBC13 conf
O=C(NC1C(=O)NNC1c1ccccc1)c1ccccc1 (configuration not stated),n,n,n,n,n,x,x
c1ccc(-c2nnc(CN3CCN(C(c4ccccc4)c4ccccc4)CC3)o2)cc1,n,n,n,n,n,x,x
C#CCOCCOCCOCCNc1nc(N2CCN(C(=O)C([C@@H](C)O)n3cc([C@@H](N)CCCCN)nn3)CC2)nc(N2CCN(C(=O)C([C@@H](C)O)n3cc([C@@H](N)CCCCN)nn3)CC2)n1 (some centres not stated),n,80,x,x,n,n,61
CC1(C)Cc2c(c(N3CCOCC3)nc3sc4c(=O)[nH]cnc4c23)CS1,n,50,n,n,n,n,54
CCN1CCN(CCNC(=O)c2ccc3c(c2)N(Cc2ccc(F)cc2)C(=O)/C(=C/c2ccccc2)S3)CC1,n,65,n,n,n,n,92
CCCCCOc1ccc(C(C)(O)C(CN2CCOCC2)c2ccccc2)cc1 (configuration not stated),n,n,n,n,n,x,x
O=C(Nc1ccc(OC(F)F)cc1)c1cc(S(=O)(=O)N2CCOCC2)ccc1F,n,n,n,n,n,x,x
CC(=O)c1ccc(NC(=O)C(C)N2CCN(C/C=C/c3ccccc3)CC2)cc1 (configuration not stated),n,n,n,n,n,x,x
CN(C)CC(O)CN1C(=O)N(CN2C(=O)N(CC(O)CN(C)C)C(=O)C2(C)C)C(C)(C)C1=O (configuration not stated),n,n,n,n,n,x,x
CCc1ccc(O)c(CNCCNCc2cc(CC)ccc2O)c1,n,64,n,x,n,n,n
COc1cccc(/C=C2/Sc3ccc(C(=O)NCCN4CCCC4)cc3NC2=O)c1,n,50,n,n,n,n,74
CCCS(=O)(=O)N1CCN(CCN2C(=O)c3cccc4cccc(c34)C2=O)CC1,n,n,n,n,n,x,x
COc1cc2c3nnc(-c4ccc(F)cc4)c-3cn(Cc3ccccc3)c2cc1OC,n,82,n,n,n,n,50
C#CCOCCOCCOCCNc1nc(N2CCN(C(=O)[C@H](CCCCN)n3cc([C@@H](N)C(C)CC)nn3)CC2)nc(N2CCN(C(=O)[C@H](CCCCN)n3cc([C@@H](N)CC(C)C)nn3)CC2)n1 (some centres not stated),n,105,n,62,n,n,112
CN(C)CCNC(=O)/C(=C/c1ccc(-c2ccc(Cl)cc2)o1)NC(=O)c1ccccc1,n,x,n,n,x,x,x
COc1ccc(/C=C2/SC(=S)N(CC(=O)O)C2=O)cc1OCc1ccc(Cl)cc1,n,n,n,n,n,x,x
Cc1ccc(O)c(CNCCNCc2cc(C)ccc2O)c1,n,50,n,x,n,n,52
CCOC(=O)c1c(C)[nH]c(C2=NNC(=NC3CC3)SC2)c1C,n,77,n,n,n,73,101
Cc1ccc(-c2nnn(CC(=O)N(c3ccc(F)cc3)C(C(=O)NC3CCCC3)c3ccncc3)n2)o1 (configuration not stated),n,n,n,n,n,x,x
Cc1ccc([C@H]2C(C(=O)O)=CC[C@@H](c3cccc(C)c3)N2S(=O)(=O)c2ccc(C)cc2)cc1,x,n,x,x,n,x,x
COc1cccc(-n2sc3c(c2=S)-c2cc(OC)ccc2NC3(C)C)c1,n,n,n,n,n,x,x
COc1ccc(Cl)cc1N1C(=NC(=O)C2CCCO2)SC2CS(=O)(=O)CC21 (configuration not stated),n,n,n,n,n,x,x
COc1cc2c3nnc(-c4ccc(F)cc4)c-3cn(Cc3ccc(F)cc3)c2cc1OC,n,65,n,n,n,n,n
O=C(Nc1nc(-c2ccc(Cl)cc2Cl)cs1)c1ccc(OCC2CCCO2)cc1 (configuration not stated),n,n,n,n,n,x,x
O=C1CN(C(=O)CNCc2ccccc2)c2ccccc2N1,n,n,n,n,n,x,x
SMILES,TMEM16A act,UBC13 inh,ANO1 block,FID counter,Apaf-1 inh,Casp3 UBC13 ctr,UBC13 conf
C#CCOCCOCCOCCNc1nc(N2CCN(C(=O)[C@H](CCCCN)n3cc([C@@H](N)CO)nn3)CC2)nc(N2CCN(C(=O)[C@H](CCCCN)n3cc([C@@H](N)CC(C)C)nn3)CC2)n1,n,73,x,x,n,n,66
C#CCOCCOCCOCCNc1nc(N2CCN(C(=O)[C@H](CO)n3cc([C@@H](N)C(C)C)nn3)CC2)nc(N2CCN(C(=O)[C@H](CCC(=O)O)n3cc([C@@H](N)CCCCN)nn3)CC2)n1,x,45,x,x,n,n,47
N=C(N)c1ccc(/C=C/c2ccc(C(=N)N)cc2O)cc1,n,84,n,53,n,n,110
C=CCn1c(N)c(C(=O)OC(C)CC)c2nc3ccccc3nc21 (configuration not stated),n,x,x,n,x,x,x
CC(C)CNC(=O)c1ccccc1NC(=O)CCSc1ccccc1,n,n,n,n,n,x,x
COc1ccc(-c2cc3ccccc3s2)cc1[C@H]1[C@H]2C=CC[C@@H](C)[C@@H]2C(=O)N1Cc1ccccc1,n,48,n,x,n,60,n
COCCCn1c(N)c(-c2nc3ccccc3n2C)c2nc3ccccc3nc21,n,62,n,n,n,n,59
CC(=O)C1=C(c2ccccc2)NC(=O)NC1c1cccs1 (configuration not stated),n,n,n,n,n,x,x
COc1ccc(Cn2cc3c(-c4ccc(F)cc4)nnc-3c3cc(OC)c(OC)cc32)cc1,n,87,n,n,n,n,n
CCCNc1ncnc2nc[nH]c12,n,n,n,n,n,x,x
Cc1ccc2sc(N(CCCN(C)C)C(=O)c3nc4ccccc4s3)nc2c1C,n,n,n,n,n,x,x
C#CCOCCOCCOCCNc1nc(N2CCN(C(=O)[C@H](Cc3cc4ccccc4[nH]3)n3cc([C@@H](N)C(C)CC)nn3)CC2)nc(N2CCN(C(=O)[C@H](Cc3cc4ccccc4[nH]3)n3cc([C@@H](N)Cc4ccc(O)cc4)nn3)CC2)n1 (some centres not stated),x,124,n,41,60,n,119
O=[N+]([O-])c1ccc(O)c(/C=N/Nc2ccccn2)c1,n,x,n,n,x,x,x
CCN1CCN(CCNC(=O)c2ccc3nc(-c4cccc(C)c4)c(-c4cccc(C)c4)nc3c2)CC1,n,54,n,n,47,n,84
C#CCOCCOCCOCCNc1nc(N2CCN(C(=O)[C@H](Cc3ccc(O)cc3)n3cc([C@@H](N)C(C)CC)nn3)CC2)nc(N2CCN(C(=O)[C@H](Cc3cc4ccccc4[nH]3)n3cc([C@@H](N)C(C)CC)nn3)CC2)n1 (some centres not stated),n,77,n,51,n,n,66

# Bioassay records as filed in PubChem BioAssay.
